Test results published in ChEMBL document CHEMBL1137574, “Synthesis and structure-activity relationship for a novel class of potent and selective carbamate-based inhibitors of hormone selective lipase with acute in vivo antilipolytic effects” (J Med Chem, 2007).
Activity calls are given as the source filed them. No cut-off for these calls is given here.

Legend:
[1] = Clearance in Sprague-Dawley rat at 1.1 mg/kg, iv and 2.2 mg/kg, po; type: ADME, organism-based; conditions: in vivo
Method in brief: (§1)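 Rat PK study, one rat per time point. Dosed i.v. and p.o. by gavage in 10% hydroxypropyl cyclodextrin in phosphate buffer pH 7.0; one compound was given in 20% Tween 80 plus 5% glucose in phosphate buffer pH 7.0. Plasma was diluted 1:1 with 10% methanol and centrifuged, then quantified by turbulent-flow chromatography–MS/MS against plasma calibration curves spanning 10-3000 ng/mL.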

[2] = target: T1, Hormone-sensitive lipase (Homo sapiens, UniProt Q05469); assay: Inhibition of recombinant human hormone-sensitive lipase
T1 sequence (Q05469 whole entry): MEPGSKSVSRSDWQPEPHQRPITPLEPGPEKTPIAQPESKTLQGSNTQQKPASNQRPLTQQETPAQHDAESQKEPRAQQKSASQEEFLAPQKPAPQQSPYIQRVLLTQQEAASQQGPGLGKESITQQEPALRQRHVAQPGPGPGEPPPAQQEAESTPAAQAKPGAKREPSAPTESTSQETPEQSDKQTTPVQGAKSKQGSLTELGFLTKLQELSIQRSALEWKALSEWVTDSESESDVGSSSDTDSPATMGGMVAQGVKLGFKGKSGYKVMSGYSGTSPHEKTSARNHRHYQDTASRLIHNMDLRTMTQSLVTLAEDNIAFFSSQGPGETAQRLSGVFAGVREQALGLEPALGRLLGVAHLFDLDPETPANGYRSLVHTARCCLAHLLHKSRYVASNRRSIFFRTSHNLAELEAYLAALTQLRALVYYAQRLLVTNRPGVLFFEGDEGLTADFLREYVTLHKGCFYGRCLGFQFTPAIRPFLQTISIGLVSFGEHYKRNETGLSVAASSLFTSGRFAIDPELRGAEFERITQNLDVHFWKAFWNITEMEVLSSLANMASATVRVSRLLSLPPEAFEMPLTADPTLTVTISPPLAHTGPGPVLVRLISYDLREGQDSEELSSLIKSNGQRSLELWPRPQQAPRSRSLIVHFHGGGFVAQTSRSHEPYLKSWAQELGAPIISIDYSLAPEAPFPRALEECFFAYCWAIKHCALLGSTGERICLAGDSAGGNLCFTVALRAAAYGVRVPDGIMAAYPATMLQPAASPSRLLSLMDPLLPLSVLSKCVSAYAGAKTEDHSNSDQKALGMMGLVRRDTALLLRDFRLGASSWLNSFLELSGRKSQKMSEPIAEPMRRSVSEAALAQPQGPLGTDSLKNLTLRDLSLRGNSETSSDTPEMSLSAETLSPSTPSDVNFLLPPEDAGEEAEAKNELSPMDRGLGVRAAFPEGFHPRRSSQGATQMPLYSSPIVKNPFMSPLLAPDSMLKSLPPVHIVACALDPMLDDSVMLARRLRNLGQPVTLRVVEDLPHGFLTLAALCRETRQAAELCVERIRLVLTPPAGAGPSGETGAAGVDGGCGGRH

[3] = species: Homo sapiens; assay: Inhibition of acetylcholine lipase
[4] = Cmax in Sprague-Dawley rat at 1.1 mg/kg, iv and 2 mg/kg, po; type: ADME, organism-based; conditions: in vivo; method in brief: as §1
[5] = Oral bioavailability in Sprague-Dawley rat at 2.2 mg/kg, po; type: ADME, organism-based; conditions: in vivo; method in brief: as §1
[6] = target: T2, Hepatic triacylglycerol lipase (Homo sapiens) (UniProt P11150); assay: Inhibition of hepatic lipase
T2 sequence (whole entry): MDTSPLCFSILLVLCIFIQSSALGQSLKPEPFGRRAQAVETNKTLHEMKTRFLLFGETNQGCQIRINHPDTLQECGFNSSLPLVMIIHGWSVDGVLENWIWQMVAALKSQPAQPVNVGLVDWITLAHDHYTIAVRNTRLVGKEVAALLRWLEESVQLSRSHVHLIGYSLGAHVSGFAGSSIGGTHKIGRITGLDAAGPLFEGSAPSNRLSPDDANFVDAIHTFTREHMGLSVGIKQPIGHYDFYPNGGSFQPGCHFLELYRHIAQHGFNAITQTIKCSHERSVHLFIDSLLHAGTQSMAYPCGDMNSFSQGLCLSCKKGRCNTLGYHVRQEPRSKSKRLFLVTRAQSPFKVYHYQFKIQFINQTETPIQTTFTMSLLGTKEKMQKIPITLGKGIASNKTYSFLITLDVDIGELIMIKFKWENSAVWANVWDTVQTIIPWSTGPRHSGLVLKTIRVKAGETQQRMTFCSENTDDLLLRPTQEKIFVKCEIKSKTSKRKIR
Method in brief: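 Lipase inhibition (pancreatic, bovine lipoprotein, human hepatic) used a fluorochrome (NBD)-labelled triacylglyceride substrate. Inhibitor at six concentrations, 5-fold dilutions from a maximum of 100 µM, each point the mean of two measurements. IC50 from sigmoidal variable-slope nonlinear regression.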

[7] = Cmax in Sprague-Dawley rat at 1.2 mg/kg, iv and […] mg/kg, po; type: ADME, organism-based; conditions: in vivo, 2.4 mg/kg
[8] = Clearance in Sprague-Dawley rat at 1.2 mg/kg, iv and […] mg/kg, po; type: ADME, organism-based; conditions: in vivo
[9] = Oral bioavailability in Sprague-Dawley rat at 2.4 mg/kg, po; type: ADME, organism-based; conditions: in vivo
Method in brief: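 Male Sprague-Dawley rats, 12 weeks old, dosed by oral gavage and i.v. in 10% hydroxypropyl cyclodextrin in phosphate buffer pH 7.0, with one rat per time point. Plasma was diluted 1:1 in 10% methanol, centrifuged and quantified by turbulent-flow chromatography–tandem MS against plasma calibration curves (10-3000 ng/mL).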

[10] = target: Acetylcholinesterase (Homo sapiens, UniProt P22303); assay: Inhibition of acetylcholine esterase
Method in brief: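 Acetylcholinesterase activity measured with acetylthiocholine substrate. Inhibitor at six concentrations in 5-fold steps from a maximum of 100 µM, duplicate measurements averaged. IC50 from variable-slope sigmoidal dose-response fit.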

Sequence of Acetylcholinesterase (P22303 whole entry): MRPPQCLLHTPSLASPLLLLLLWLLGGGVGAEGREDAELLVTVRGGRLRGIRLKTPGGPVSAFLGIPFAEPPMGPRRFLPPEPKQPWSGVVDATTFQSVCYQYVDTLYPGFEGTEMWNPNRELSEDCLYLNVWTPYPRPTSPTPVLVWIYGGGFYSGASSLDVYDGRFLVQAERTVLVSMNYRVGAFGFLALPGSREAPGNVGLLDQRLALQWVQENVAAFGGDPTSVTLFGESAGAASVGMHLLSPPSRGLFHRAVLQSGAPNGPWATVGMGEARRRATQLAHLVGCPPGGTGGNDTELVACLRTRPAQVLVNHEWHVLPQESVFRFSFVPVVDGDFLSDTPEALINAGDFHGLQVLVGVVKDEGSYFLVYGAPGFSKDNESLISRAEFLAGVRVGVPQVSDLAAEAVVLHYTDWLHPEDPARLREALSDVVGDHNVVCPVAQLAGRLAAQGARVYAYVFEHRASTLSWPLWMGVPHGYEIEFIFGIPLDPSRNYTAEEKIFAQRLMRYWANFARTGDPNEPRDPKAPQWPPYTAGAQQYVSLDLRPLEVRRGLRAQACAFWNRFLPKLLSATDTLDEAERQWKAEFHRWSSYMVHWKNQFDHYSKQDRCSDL

## O=C(Oc1ccc(Oc2ccc(C(F)(F)F)cn2)cc1)N1CCC(CO)CC1
[1]
  clearance: 46 mL/min/kg
[2]
  IC50: 110 nM
[3]
  Activity: inactive
[4]
  Cmax: 60 ng/mL
[5]
  bioavailability: 10%
[6]
  Activity: inactive

## O=C(Oc1ccc(Oc2ccc(C(F)(F)F)cn2)cc1)N1CCC(O)CC1
[7]
  Cmax: 1220 ng/mL
[8]
  clearance: 9 mL/min/kg
[2]
  IC50: 500 nM
[3]
  Activity: inactive
[6]
  Activity: inactive
[9]
  bioavailability: 56%
[10]
  IC50: > 50000 nM
